The text below walks through data of ChEMBL document CHEMBL1129253, “Synthesis and pharmacological activity of triazole derivatives inhibiting eosinophilia” (1996).

The test system of one test is Rattus norvegicus. As to the kind of experiment: Inhibitory activity against eosinophilia when administered intraperitoneally in rats. As to conditions: ip, read-out: ID50 (the source's name).
On to `C/N=C(\S)n1nc(-c2ccc(Cl)cc2)nc1N`, for which the ED50 was determined as 0.07 mg/kg.

A further test has as its system Rattus norvegicus. In words: Tested for sephadex-induced lung Eosinophilia inhibition at 30 mg/kg in rat. Format: functional.
Conditions: not given
The procedure, abridged:
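Male Wistar rats (5/group) received 1 mL Sephadex G-200 (0.5 mg/mL in saline, boiled 5 h) by tail vein on days 0, 3 and 5. Drug or vehicle was given ip 10 min before each injection. On day 7, lungs were lavaged three times with heparinized PBS at 37 °C. Eosinophils and total cells were counted in Hinkelman reagent. % inhibition compares group-mean eosinophil/total ratios with vehicle.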
By inhibition in vivo is commonly meant the drop in the measured response relative to a control, in per cent. As for `CCCCCC/N=C(\S)n1ncnc1N`, the inhibition in vivo at 30 mg/kg is -1%.
Same read-out and setting: to `C/N=C(\S)n1nc(C)nc1N` belongs 13%; to `CNC(=S)n1ncnc1NC`, -1%; to `C/N=C(\S)n1nc(-c2ccc(C#N)cc2)nc1N`, 87%.
Still for that read-out and setting: then `CSC(=S)n1ncnc1N`, with 36%.
Consider `C/N=C(\S)Nc1ccc(-c2nc(N)n(/C(S)=N/C)n2)cc1`, for which the inhibition in vivo at 30 mg/kg turned out to be 31%.
The same measure, in the same setting: to `C/N=C(\S)c1ncccc1N` belongs 9%; to `C/N=C(\S)n1nc(-c2ccc(C)cc2)nc1N`, 65%.
Still for that read-out and setting: to `C/N=C(\S)c1cccnc1N` belongs 27%.
Same read-out and setting: then `CCC/N=C(\S)n1ncnc1N`, with 93%.
With `Nc1ncnn1/C(S)=N/CCCCCO`, the inhibition in vivo at 30 mg/kg was -17%.
Turning to `CNC(=S)n1nc(-c2ccc(OC)cc2)nc1N`, the inhibition in vivo at 30 mg/kg turned out to be 70%.
For the molecule `Nc1ncnn1/C(S)=N/C1CCCCC1`, the inhibition in vivo at 30 mg/kg turned out to be 31%.
Take `C/N=C(\S)n1nc(-c2ccc(Cl)cc2)nc1N`: the inhibition in vivo at 30 mg/kg turned out to be 88%.
As for `CNC(=S)n1nc(SC)nc1N`, the inhibition in vivo at 30 mg/kg was 54%.
On the same count and under the same terms, to `CNC(=O)n1ncnc1N` belongs 40%; to `CS(=O)(=O)n1ncnc1N`, -40%; to `C/N=C(\S)n1cnc(N)n1`, 25%.
Consider `CCOC(=O)C(=O)Nc1ccc(-c2nc(N)n(/C(S)=N/C)n2)cc1`, for which the inhibition in vivo at 30 mg/kg came to 49%.
The same measure, in the same setting: to `C/N=C(\S)n1nnnc1N` belongs 53%; to `Nc1ncnn1/C(S)=N/c1ccccc1`, -7%; to `S=C(NC1CCCCC1)n1cncn1`, 0%.
The same measure, in the same setting: to `CCOCCC/N=C(\S)n1ncnc1N` belongs 1%.
Turning to `C/N=C(\S)c1sccc1N`, the inhibition in vivo at 30 mg/kg was determined as 4%.
For `C/N=C(\S)c1c[nH]nc1N`, the inhibition in vivo at 30 mg/kg is -22%.
The same measure, in the same setting: then `C/N=C(\S)n1nccc1N`, with 27%; and `C/N=C(\S)c1ccccc1N`, with 47%; and `C/N=C(\S)c1nccnc1N`, with 27%.
As for `C/N=C(\S)n1nc(N)nc1N`, the inhibition in vivo at 30 mg/kg amounted to 53%.
The same measure, in the same setting: then `CN(C)C(=S)n1ncnc1N`, with 34%.
On the same count and under the same terms, to `C/N=C(\S)n1nc(-c2ccccc2)nc1N` belongs 54%.
On the same count and under the same terms, then `C/N=C(\S)c1[nH]cnc1N`, with 5%; and `Nc1ncnn1/C(S)=N/Cc1ccccc1`, with 40%.
As to `C/N=C(\S)n1ncnc1N`, the inhibition in vivo at 30 mg/kg stood at 93%.
On to `CCCC/N=C(\S)n1ncnc1N`, for which the inhibition in vivo at 30 mg/kg was found to be 21%.

The subject of another test is Rattus norvegicus. As to the kind of experiment: Inhibitory activity against eosinophilia when administered orally in rats. The note with it: po, read-out: ID50 (the source's name).
`C/N=C(\S)n1nc(-c2ccc(Cl)cc2)nc1N`: the ED50 came to 0.3 mg/kg.
